Experimental data as given in PubChem BioAssay AID504405 (Broad Institute, 2011).
Inconclusive results are not listed. The source made the active and inactive calls.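 The calls were made as follows: active = fitted curve crosses 10% of positive-control caspase signal within tested doses in every repeat test; inconclusive = repeat tests disagree, or any test inconclusive; inactive = the rest.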

How the values were obtained:
[1] = caspase activation in parental wild-type MEFs, dose response, counter-screen for A1 inhibitor project, cell-based, wild-type MEF, CaspaseGlo luminescence, dry powder, set 3 (AID 504405); conditions: wild-type MEF caspase activation, CaspaseGlo luminescence, 3 h; at 35 µM (top of the series)
Outline: (§1)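 test system = wild-type mouse embryonic fibroblasts, unprimed, not A1-dependent | quantity = 2500 cells/well | buffer or medium = RPMI-1640 growth medium with 10% FBS | dosing = compound added by pin transfer | timing = 3 h compound at 37 °C, 1 h CaspaseGlo at RT | signal = luminescence with CaspaseGlo caspase reagent | evaluation = caspase activation as toxicity flag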

[2] = test system: wild-type MEF caspase activation, CaspaseGlo luminescence, 3 h; experiment: as above
Outline: as §1

Row | SMILES | caspase activation [1] | AC10 [2] [µM]
1 | COCCn1c(=O)c(Sc2ccc(C)cc2)c(Sc2ccc(C)cc2)c2ccccc21 | 0.603% (inactive) | 
2 | C/C(=N\Nc1nc(N2CCCCC2)nc(N2CCCCC2)n1)c1ccc(F)cc1 | 0.38% (inactive) | 
3 | Cn1c(=O)c(Sc2ccccn2)c(Sc2ccccn2)c2ccccc21 | 0.793% (inactive) | 
4 | O=C(COc1ccc(Cl)cc1Cl)NNc1nc(N2CCOCC2)nc(N2CCOCC2)n1 | -0.598% (inactive) | 
5 | Cc1ccc(S(=O)(=O)c2c([N+](=O)[O-])c(=O)n(C)c3ccccc23)cc1 | -0.89% (inactive) | 
6 | Cc1ccc(Sc2c(Sc3ccc(C)cc3)c3ccccc3n(Cc3ccccc3)c2=O)cc1 | 0.126% (inactive) | 
7 | O=c1[nH]c2ccccc2c(O)c1[N+](=O)[O-] | 0.522% (inactive) | 
8 | CCn1c(=O)c(Sc2ccc(C)cc2)c(Sc2ccc(C)cc2)c2ccccc21 | 0.52% (inactive) | 
9 | COc1ccc(CCNc2nc(N3CCCC3)nc(N3CCCC3)n2)cc1OC | -0.327% (inactive) | 
10 | Cc1ccc(Sc2c(Sc3ccc(C)cc3)c3ccccc3n(C)c2=O)cc1 | 0.922% (inactive) | 
11 | COCCn1c(=O)c([N+](=O)[O-])c(Cl)c2ccccc21 | -0.545% (inactive) | 
12 | COc1ccc(CCNc2nc(N3CCOCC3)nc(N3CCOCC3)n2)cc1OC | 0.145% (inactive) | 
13 | Cn1c(=O)c([N+](=O)[O-])c(S(C)(=O)=O)c2ccccc21 | -0.856% (inactive) | 
14 | COc1nc2ccccc2c(Cl)c1[N+](=O)[O-] | 6.45% (inactive) | 
15 | CCn1c(=O)c([N+](=O)[O-])c(Sc2ccc(C)cc2)c2ccccc21 | 0.226% (inactive) | 
16 | O=c1c([N+](=O)[O-])c(Cl)c2ccccc2n1Cc1ccccc1 |  | 11.8
17 | COc1c([N+](=O)[O-])c(=O)n(C)c2ccccc12 | 0.426% (inactive) | 
18 | COc1ccc(N2CCN(c3nc(NCCc4ccc(OC)c(OC)c4)nc(N4CCOCC4)n3)CC2)cc1 | 0.165% (inactive) | 
19 | COc1nc2ccccc2c(Sc2ccc(C)cc2)c1[N+](=O)[O-] | 0.723% (inactive) | 
20 | Cc1ccc(Sc2c([N+](=O)[O-])c(=O)n(C)c3ccccc23)cc1 | 5.89% (inactive) | 
